Measurements of several laboratories.
Protocols differ between the studies behind these lines.
ADORA2B: Adenosine receptor A2b (ADORA2B, Homo sapiens, UniProt P29275)
CFTR: Cystic fibrosis transmembrane conductance regulator (CFTR, Homo sapiens, UniProt P13569)
PKN3: Serine/threonine-protein kinase N3 (PKN3, Homo sapiens, UniProt Q6P5Z2)
PTGER2: Prostaglandin E2 receptor EP2 subtype (PTGER2, Homo sapiens, UniProt P43116)

| SMILES | target | observed | mode | method | concentration | setting | inhibition [%] |
| --- | --- | --- | --- | --- | --- | --- | --- |
| C=CN1CCCn2c1nc1c2c(=O)n(C)c(=O)n1C | ADORA2B | ligand displacement | – | radioligand | 10 µM | cell membranes | 1 |
| O=C(CNc1cccc2ccccc12)NN=Cc1cc(Br)c(O)c(Br)c1O | CFTR | ion current | inhibitor | – | 50 µM | – | 86 |
| CN1CCCn2c1nc1c2c(=O)n(C)c(=O)n1C | ADORA2B | ligand displacement | – | radioligand | 10 µM | cell membranes | 6 |
| CCOC(=O)C1=C(C)NC(c2ccccc2)=C(C(=O)OCc2ccccc2)C1C#Cc1ccccc1 (stereo not drawn) | Adenosine receptor A1 (Mus musculus, UniProt Q60612) | ligand displacement | – | radioligand | 10 µM | cell membranes | 0 |
| CC(/C=C/C(=O)NO)=C\[C@@H](C)C(=O)c1ccc(N(C)C)cc1 | Histone deacetylase 11 (HDAC11, Homo sapiens, UniProt Q96DB2) | enzyme activity | inhibitor | fluorescence | 20 µM | – | < 50 |
| CC(=NNC(=O)C(=O)Nc1ccc2ccccc2c1)c1cc(Br)c(O)c(Br)c1O | CFTR | ion current | inhibitor | – | 50 µM | – | 95 |
| CC(C)CCCC(C)N1CCCn2c1nc1c2c(=O)n(C)c(=O)n1C (stereo not drawn) | ADORA2B | ligand displacement | – | radioligand | 10 µM | cell membranes | 0 |
| CCN(c1cc(C#CCN2CCOCC2)cc(C(=O)NCc2c(C)cc(C)[nH]c2=O)c1C)[C@H]1CC[C@H](N(C)CCOC)CC1 | Histone-lysine N-methyltransferase NSD2 (NSD2, Homo sapiens, UniProt O96028) | enzyme activity | inhibitor | – | 1 µM | – | 26 |
| CC(Nc1ccc2ccccc2c1)C(=O)NN=Cc1cc(Br)c(O)c(Br)c1 (stereo not drawn) | CFTR | ion current | inhibitor | – | 50 µM | – | 80 |
| CC(C)OC(=O)NC(C)(C)c1csc(-c2ccc(F)cc2)n1 | N-terminal Xaa-Pro-Lys N-methyltransferase 1 (Homo sapiens, UniProt Q9BV86) | enzyme activity | inhibitor | fluorescence | 100 µM | – | < 50 |
| Cn1cnc(Br)c1C1=CN(c2ncnc3[nH]cnc23)CCS1 | PKN3 | enzyme activity | inhibitor | radiometric | 2 µM | – | 88.3 |
| COc1cc(NC(C)=O)c(Cl)cc1C(=O)Nc1nccs1 | PTGER2 | cell-free assay | – | – | 10 µM | – | 36.3 |
| C#CCN1CCCn2c1nc1c2c(=O)n(C)c(=O)n1C | ADORA2B | ligand displacement | – | radioligand | 10 µM | cell membranes | 29 |
| O=C(c1ccc(F)cc1)N(Cc1ccccc1)C1CCCCC1 | Muscarinic acetylcholine receptor M1 (CHRM1, Homo sapiens, UniProt P11229) | cell-free assay | – | – | 10 µM | – | -1 |
| CN(C)C1CCN(CC#Cc2nn(C3CCCC3)c3nc(NCc4ccccc4)ncc23)C1 (stereo not drawn) | RAF proto-oncogene serine/threonine-protein kinase (RAF1, Homo sapiens, UniProt P04049, Y340D/Y341D) | enzyme activity | inhibitor | FRET | 0.1 µM | – | -5 |
| C=CCN1CCCn2c1nc1c2c(=O)n(C)c(=O)n1C | ADORA2B | ligand displacement | – | radioligand | 10 µM | cell membranes | 6 |
| O=C(c1ccc(Cl)cc1)N(Cc1ccccc1)C1CCCCC1 | PTGER2 | cell-free assay | – | – | 10 µM | – | 14.3 |
| CC(=NNC(=O)CNc1ccc2ccccc2c1)c1cc(Br)c(O)c(Br)c1O | CFTR | ion current | inhibitor | – | 50 µM | – | 81 |
| CCN(CC)c1ccc(C2Nc3ccc(C(=O)c4ccccc4)cc3NC3=C2C(=O)CC(C)(C)C3)cc1 (stereo not drawn) | Beta-3 adrenergic receptor (ADRB3, Homo sapiens, UniProt P13945) | ligand displacement | – | radioligand | 10 µM | – | 0 |
| Cc1ccc(NCC(=O)NN=Cc2cc(Br)c(O)c(Br)c2O)cc1 | CFTR | ion current | inhibitor | – | 50 µM | – | 79 |
| CCCCCN1CCCn2c1nc1c2c(=O)n(C)c(=O)n1C | ADORA2B | ligand displacement | – | radioligand | 10 µM | cell membranes | -3 |
| O=C(CNc1ccc(Cl)cc1)NN=Cc1cc(Br)c(O)c(Br)c1 | CFTR | ion current | inhibitor | – | 50 µM | – | 95 |
| CCCCCC(C)N1CCCn2c1nc1c2c(=O)n(C)c(=O)n1C (stereo not drawn) | ADORA2B | ligand displacement | – | radioligand | 10 µM | cell membranes | -3 |
| Cn1cncc1C1=CN(c2ncnc3[nH]cnc23)CCS1 | PKN3 | enzyme activity | inhibitor | radiometric | 2 µM | – | 80.4 |
